Each block holds one compound with its values, some of them ahead of it. Activity calls are given as the source filed them. The rule behind the calls is not given here.
What was measured:
[1] = target: T1, Metabotropic glutamate receptor 5 (Rattus norvegicus, UniProt P31424); assay: Positive allosteric modulation at rat mGluR5 receptor expressed in HEK293 cells assessed as glutamate-induced calcium fluorescence by Fluo-4/AM dye-based fluorescence assay; assay type: functional, cell-based
[2] = target: Metabotropic glutamate receptor 5 (Rattus norvegicus) (UniProt P31424); assay: Positive allosteric modulation at rat mGluR5 receptor expressed in HEK293 cells assessed as glutamate-induced calcium fluorescence at 30 uM by Fluo-4/AM dye-based fluorescence assay in relative to glutamate; assay type: functional, cell-based
Sequence of Metabotropic glutamate receptor 5 (Rattus norvegicus) (P31424 21-1203 limits assumed): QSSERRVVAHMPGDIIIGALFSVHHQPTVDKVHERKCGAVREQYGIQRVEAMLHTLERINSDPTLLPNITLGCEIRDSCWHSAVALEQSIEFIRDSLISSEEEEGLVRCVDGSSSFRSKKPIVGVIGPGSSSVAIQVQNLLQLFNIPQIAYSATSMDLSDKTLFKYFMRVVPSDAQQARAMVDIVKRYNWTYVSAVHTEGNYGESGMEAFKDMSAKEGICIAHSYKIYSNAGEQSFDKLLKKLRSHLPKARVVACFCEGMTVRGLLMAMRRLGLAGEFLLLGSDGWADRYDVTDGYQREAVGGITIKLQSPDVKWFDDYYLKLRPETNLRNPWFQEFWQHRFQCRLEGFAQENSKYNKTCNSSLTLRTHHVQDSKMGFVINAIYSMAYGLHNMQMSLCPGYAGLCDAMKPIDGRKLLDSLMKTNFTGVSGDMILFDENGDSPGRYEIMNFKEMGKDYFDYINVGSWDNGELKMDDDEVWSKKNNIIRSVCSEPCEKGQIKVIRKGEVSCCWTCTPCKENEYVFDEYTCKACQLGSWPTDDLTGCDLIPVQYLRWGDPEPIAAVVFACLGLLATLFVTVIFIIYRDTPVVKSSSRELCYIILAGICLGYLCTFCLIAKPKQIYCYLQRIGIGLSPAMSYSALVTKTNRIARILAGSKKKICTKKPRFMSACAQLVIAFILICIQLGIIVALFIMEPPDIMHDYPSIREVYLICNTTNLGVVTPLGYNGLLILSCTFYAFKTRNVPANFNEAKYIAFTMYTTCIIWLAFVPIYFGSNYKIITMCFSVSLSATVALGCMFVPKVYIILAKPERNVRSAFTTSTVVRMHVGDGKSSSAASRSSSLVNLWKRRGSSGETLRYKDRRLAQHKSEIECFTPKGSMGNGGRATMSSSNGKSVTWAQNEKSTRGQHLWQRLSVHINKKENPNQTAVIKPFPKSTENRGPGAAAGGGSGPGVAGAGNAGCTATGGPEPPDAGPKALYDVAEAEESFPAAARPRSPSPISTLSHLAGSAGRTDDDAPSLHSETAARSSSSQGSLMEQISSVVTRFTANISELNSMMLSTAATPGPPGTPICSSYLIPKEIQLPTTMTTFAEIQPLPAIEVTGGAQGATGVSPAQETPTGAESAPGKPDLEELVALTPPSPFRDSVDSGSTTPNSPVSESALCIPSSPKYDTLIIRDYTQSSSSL

[3] = target: T1, Metabotropic glutamate receptor 5; assay: Negative allosteric modulation at rat mGluR5 receptor
[4] = Passive transcellular permeability of the compound by PAMPA; assay type: ADME; conditions: read-out: permeability
[5] = target: Metabotropic glutamate receptor 2 (Rattus norvegicus) (UniProt P31421); assay: Potentiation of rat mGluR2 receptor assessed as fold shift in glutamate concentration response curve at 10 uM relative to control
Sequence of Metabotropic glutamate receptor 2 (Rattus norvegicus) (P31421 19-872 limits assumed): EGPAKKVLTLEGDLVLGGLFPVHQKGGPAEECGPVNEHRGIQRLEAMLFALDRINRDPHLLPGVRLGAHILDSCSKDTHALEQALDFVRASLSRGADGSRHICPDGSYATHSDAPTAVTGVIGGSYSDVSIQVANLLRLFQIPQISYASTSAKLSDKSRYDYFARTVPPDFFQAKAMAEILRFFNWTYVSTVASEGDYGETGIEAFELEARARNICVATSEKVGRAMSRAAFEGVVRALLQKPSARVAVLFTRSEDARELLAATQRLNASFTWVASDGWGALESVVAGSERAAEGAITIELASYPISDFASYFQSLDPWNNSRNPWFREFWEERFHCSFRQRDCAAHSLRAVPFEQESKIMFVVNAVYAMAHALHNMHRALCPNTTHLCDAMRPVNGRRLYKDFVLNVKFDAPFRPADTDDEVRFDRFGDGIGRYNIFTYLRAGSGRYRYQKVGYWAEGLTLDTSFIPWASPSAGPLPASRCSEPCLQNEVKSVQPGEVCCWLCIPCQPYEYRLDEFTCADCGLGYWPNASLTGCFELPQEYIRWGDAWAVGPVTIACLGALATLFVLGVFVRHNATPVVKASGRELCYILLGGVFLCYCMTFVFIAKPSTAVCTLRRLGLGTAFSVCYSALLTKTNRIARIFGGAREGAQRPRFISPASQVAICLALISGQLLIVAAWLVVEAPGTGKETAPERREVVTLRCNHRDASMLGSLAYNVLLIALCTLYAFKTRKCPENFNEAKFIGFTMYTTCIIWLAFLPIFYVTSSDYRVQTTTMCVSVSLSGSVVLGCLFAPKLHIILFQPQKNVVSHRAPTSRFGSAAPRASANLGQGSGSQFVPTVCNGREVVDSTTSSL

[6] = target: Metabotropic glutamate receptor 5 (Rattus norvegicus) (UniProt P31424); assay: Potentiation of rat mGluR5 receptor assessed as fold shift in glutamate concentration response curve at 10 uM relative to control
[7] = target: Metabotropic glutamate receptor 6 (Rattus norvegicus) (UniProt P35349); assay: Potentiation of rat mGluR6 receptor assessed as fold shift in glutamate concentration response curve at 10 uM relative to control
[8] = target: Metabotropic glutamate receptor 1 (Rattus norvegicus) (UniProt P23385); assay: Potentiation of rat mGluR1 receptor assessed as fold shift in glutamate concentration response curve at 10 uM relative to control
Rattus norvegicus = assay: Reversal of amphetamine-induced hyperlocomotion in Sprague-Dawley rat at 56.6 mg/kg, ip administered 30 mins before amphetamine challenge measured for 60 mins; assay type: functional, organism-based; design: dose 56.6 mg/kg
Outline: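 Rats get vehicle or 56.6 mg/kg compound ip in 20% HP β-cyclodextrin 30 min before 1 mg/kg sc amphetamine, given at 60 min. Ambulations (beam breaks per 5 min interval) are counted for a further 60 min. Groups are 12−14 rats, shown as mean ± SEM, compared with the vehicle + amphetamine group by Dunnett's test.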

[9] = Metabolic stability in Sprague-Dawley rat liver microsome assessed as compound remaining after 60 mins by LC-MS-MS; assay type: ADME; conditions: liver microsomes, read-out: Stability
[10] = Metabolic stability in human liver microsome assessed as compound remaining after 60 mins by LC-MS-MS; assay type: ADME; conditions: liver microsomes, read-out: Stability
Plasma [11] = assay: Plasma protein binding in Sprague-Dawley rat after 4 hrs by LC-MS-MS; assay type: ADME, cell-free
[12] = Aqueous solubility of the compound in 0.01 N HCl buffer at pH 2 by HPLC; assay type: physicochemical
Plasma [13] = assay: Plasma protein binding in human after 4 hrs by LC-MS-MS; assay type: ADME, cell-free
[14] = target: Metabotropic glutamate receptor 5 (Rattus norvegicus) (UniProt P31424); assay: Positive allosteric modulation at mGluR5 in […] cells at 30 uM by Fluo-4/AM dye-based fluorescence assay; assay type: cell-based
[15] = Aqueous solubility of the compound in 0.1 M citrate buffer at pH 4 by HPLC; assay type: physicochemical
[16] = target: Metabotropic glutamate receptor 5 (Rattus norvegicus) (UniProt P31424); assay: Potentiation of rat mGluR5 expressed in HEK293 cells assessed as glutamate-induced calcium fluorescence at 10 uM by Fluo-4/AM dye-based fluorescence assay; assay type: functional, cell-based
[17] = Aqueous solubility of the compound in 0.2M sodium phosphate buffer at pH 7.4 by HPLC; assay type: physicochemical
[18] = target: Metabotropic glutamate receptor 4 (Rattus norvegicus) (UniProt P31423); assay: Potentiation of rat mGluR4 receptor assessed as fold shift in glutamate concentration response curve at 10 uM relative to control
[19] = target: Metabotropic glutamate receptor 8 (Rattus norvegicus) (UniProt P70579); assay: Potentiation of rat mGluR8 receptor assessed as fold shift in glutamate concentration response curve at 10 uM relative to control
Sequence of Metabotropic glutamate receptor 8 (Rattus norvegicus) (P70579 whole entry): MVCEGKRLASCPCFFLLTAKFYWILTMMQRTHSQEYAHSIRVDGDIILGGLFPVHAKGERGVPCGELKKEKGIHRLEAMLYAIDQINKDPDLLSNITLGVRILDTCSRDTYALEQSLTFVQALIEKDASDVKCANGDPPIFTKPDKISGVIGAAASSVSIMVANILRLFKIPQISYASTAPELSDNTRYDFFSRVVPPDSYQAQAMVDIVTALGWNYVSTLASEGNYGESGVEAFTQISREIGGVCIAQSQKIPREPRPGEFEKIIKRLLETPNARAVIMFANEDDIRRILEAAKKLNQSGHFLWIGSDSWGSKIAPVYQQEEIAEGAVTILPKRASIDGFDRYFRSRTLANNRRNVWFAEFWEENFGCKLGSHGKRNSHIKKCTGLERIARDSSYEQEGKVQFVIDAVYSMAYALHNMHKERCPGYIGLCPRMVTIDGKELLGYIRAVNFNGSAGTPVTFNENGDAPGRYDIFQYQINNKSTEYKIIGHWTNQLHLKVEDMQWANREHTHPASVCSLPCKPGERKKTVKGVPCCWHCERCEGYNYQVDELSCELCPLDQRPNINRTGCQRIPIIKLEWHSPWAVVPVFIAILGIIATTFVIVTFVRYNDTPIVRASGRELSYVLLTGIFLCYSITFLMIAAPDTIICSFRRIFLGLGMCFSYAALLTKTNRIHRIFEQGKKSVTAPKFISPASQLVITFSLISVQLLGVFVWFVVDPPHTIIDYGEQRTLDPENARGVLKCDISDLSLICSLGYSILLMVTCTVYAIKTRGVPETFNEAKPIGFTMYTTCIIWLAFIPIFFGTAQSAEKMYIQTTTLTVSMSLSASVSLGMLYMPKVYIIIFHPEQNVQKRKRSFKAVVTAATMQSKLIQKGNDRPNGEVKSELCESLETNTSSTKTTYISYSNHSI

[20] = target: Metabotropic glutamate receptor 3 (Rattus norvegicus) (UniProt P31422); assay: Potentiation of rat mGluR3 receptor assessed as fold shift in glutamate concentration response curve at 10 uM relative to control
[21] = target: Metabotropic glutamate receptor 5 (Rattus norvegicus) (UniProt P31424); assay: Displacement of [3H]3-methoxy-PEPy from rat mGluR5 receptor allosteric binding site at 30 uM
Outline: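 Radioligand binding uses [3H]3-methoxy-PEPy at the mGluR5 allosteric site. Displacement is read at the highest compound concentration tested, 30 μM.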

[22] = target: Metabotropic glutamate receptor 7 (Rattus norvegicus) (UniProt P35400); assay: Potentiation of rat mGluR7 receptor assessed as fold shift in glutamate concentration response curve at 10 uM relative to control
Sequence of Metabotropic glutamate receptor 7 (Rattus norvegicus) (P35400 whole entry): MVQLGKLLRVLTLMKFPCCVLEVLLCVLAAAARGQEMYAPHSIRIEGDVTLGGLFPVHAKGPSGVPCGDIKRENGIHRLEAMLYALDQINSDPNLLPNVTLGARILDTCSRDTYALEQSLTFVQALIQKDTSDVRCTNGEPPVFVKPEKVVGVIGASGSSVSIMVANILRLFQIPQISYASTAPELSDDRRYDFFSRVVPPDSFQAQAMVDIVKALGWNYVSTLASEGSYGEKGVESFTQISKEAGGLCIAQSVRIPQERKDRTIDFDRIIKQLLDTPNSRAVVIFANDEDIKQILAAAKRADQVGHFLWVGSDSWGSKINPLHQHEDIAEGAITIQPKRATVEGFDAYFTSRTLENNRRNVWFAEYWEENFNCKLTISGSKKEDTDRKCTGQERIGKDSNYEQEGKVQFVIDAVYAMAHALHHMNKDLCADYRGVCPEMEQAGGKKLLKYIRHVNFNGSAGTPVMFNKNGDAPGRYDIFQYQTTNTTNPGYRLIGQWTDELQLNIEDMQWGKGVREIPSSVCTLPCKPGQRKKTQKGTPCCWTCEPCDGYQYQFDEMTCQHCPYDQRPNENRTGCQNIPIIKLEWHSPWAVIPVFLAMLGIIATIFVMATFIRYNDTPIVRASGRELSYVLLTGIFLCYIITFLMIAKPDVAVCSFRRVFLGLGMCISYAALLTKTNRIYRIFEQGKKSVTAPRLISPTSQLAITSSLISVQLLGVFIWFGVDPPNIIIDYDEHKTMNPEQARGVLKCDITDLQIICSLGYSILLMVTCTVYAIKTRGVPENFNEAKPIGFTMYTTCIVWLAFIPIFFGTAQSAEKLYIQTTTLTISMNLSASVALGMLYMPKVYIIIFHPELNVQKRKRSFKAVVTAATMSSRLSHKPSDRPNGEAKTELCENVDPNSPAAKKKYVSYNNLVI

T1 sequence (P31424 whole entry): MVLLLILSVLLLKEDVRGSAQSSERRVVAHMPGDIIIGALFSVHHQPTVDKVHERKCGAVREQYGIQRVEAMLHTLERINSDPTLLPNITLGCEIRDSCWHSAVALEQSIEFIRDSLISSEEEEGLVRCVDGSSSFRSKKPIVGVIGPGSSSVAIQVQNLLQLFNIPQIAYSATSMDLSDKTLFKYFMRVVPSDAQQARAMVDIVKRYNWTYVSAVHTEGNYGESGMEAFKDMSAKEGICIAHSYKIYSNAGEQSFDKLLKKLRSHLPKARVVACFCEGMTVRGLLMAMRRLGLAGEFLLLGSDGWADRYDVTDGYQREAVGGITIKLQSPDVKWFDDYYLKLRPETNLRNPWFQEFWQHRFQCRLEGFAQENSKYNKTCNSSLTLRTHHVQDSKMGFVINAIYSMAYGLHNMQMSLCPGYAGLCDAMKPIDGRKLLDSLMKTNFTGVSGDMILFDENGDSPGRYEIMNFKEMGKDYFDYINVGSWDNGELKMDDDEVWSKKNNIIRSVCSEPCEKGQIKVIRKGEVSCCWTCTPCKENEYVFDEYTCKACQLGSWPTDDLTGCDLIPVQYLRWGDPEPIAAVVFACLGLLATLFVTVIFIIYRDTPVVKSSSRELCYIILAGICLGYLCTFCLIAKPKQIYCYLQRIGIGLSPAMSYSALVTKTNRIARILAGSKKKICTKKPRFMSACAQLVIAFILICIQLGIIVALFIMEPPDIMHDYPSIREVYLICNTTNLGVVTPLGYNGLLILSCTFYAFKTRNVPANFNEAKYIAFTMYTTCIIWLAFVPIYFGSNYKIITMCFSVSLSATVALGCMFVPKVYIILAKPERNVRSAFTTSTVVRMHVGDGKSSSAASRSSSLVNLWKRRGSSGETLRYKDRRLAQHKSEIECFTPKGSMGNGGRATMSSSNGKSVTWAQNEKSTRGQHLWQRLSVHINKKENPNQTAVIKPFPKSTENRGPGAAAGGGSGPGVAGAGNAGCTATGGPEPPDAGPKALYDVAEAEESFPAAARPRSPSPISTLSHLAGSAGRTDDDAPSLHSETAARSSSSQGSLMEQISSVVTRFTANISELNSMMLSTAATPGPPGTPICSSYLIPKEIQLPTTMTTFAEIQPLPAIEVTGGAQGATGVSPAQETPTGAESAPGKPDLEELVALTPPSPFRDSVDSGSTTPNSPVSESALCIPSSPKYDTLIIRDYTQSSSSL

Compound: O=C(N1CCN(c2ccccn2)CC1)C12CC3CC(CC(C3)C1)C2
IC50 [3]: 990 nM

Compound: O=C(COCc1ccccc1)N1CCN(c2ccccc2[N+](=O)[O-])CC1
EC50 ([1]; read-out: EC50): 1.8 µM
Activity [2]: 81%

Compound: COC(=O)c1ccccc1N1CCN(C(=O)COCc2ccccc2)CC1
EC50 ([1]; read-out: EC50): > 10 µM
Activity [2]: 51%

Compound: O=C(COCc1ccccc1)N1CCN(c2nc3ccccc3s2)CC1
EC50 ([1]; read-out: EC50): > 10 µM
Activity [2]: 66%

Compound: COc1ccccc1N1CCN(C(=O)COCc2ccccc2)CC1
EC50 ([1]; read-out: EC50): 9.2 µM
Activity [2]: 86%

Compound: N#Cc1ccccc1N1CCN(C(=O)COCc2ccccc2)CC1
Papp [4]: 2.2 ×10⁻⁶ cm/s
Activity [5]: inactive
fold change (FC) [6]: 12
Activity [7]: inactive
EC50 ([1]; read-out: EC50): 1.6 µM
Activity [8]: inactive
Activity (Rattus norvegicus): Active
remaining at 1 h [9]: < 5%
remaining at 1 h [10]: < 5%
PPB (Plasma [11]): 90%
solubility [12]: > 80 µM
PPB (Plasma [13]): 94%
Activity [14]: < 10%
solubility [15]: > 80 µM
Activity [16]: Active
solubility [17]: > 80 µM
Activity [18]: inactive
Activity [2]: 78%
Activity [19]: inactive
Activity [20]: inactive
Activity [21]: inactive
Activity [22]: inactive

Now from value to compound:

EC50 ([1]; read-out: EC50): > 10 µM
Activity [2]: 33%
Compound: N#Cc1cccnc1N1CCN(C(=O)COCc2ccccc2)CC1

EC50 ([1]; read-out: EC50): > 10 µM
Activity [2]: 30%
Compound: O=C(COCc1ccccc1)N1CCN(c2nccs2)CC1

EC50 ([1]; read-out: EC50): 0.82 µM
Activity [2]: 90%
Compound: O=C(COCc1ccccc1)N1CCN(c2ccccc2Cl)CC1

EC50 ([1]; hek293): Not Active
Compound: O=C(COCc1ccccc1)N1CCN(c2cccnc2)CC1

EC50 ([1]; read-out: EC50): 5.4 µM
Activity [2]: 86%
Compound: O=C(COCc1ccccc1)N1CCN(c2ccccn2)CC1

EC50 ([1]; read-out: EC50): 4.3 µM
Activity [2]: 70%
Compound: O=C(COCc1ccccc1)N1CCN(c2ncccc2C(F)(F)F)CC1

EC50 ([1]; hek293): Not Active
Compound: O=C(COCc1ccccc1)N1CCN(c2ncccn2)CC1

Source: ChEMBL document CHEMBL1687701, “Discovery of N-Aryl Piperazines as Selective mGlu(5) Potentiators with Efficacy in a Rodent Model Predictive of Anti-Psychotic Activity” (ACS Med Chem Lett, 2010)
